The values that follow come from ChEMBL document CHEMBL4052589, “Discovery of Imidazo[1,2-a]pyridine Ethers and Squaramides as Selective and Potent Inhibitors of Mycobacterial Adenosine Triphosphate (ATP) Synthesis” (J Med Chem, 2017).

Structures are written as SMILES.

For the assay, the system named is Mycobacterium tuberculosis. Put plainly: Induction of membrane damage in Mycobacterium bovis BCG after 60 mins by DiOC2 probe-based fluorescence assay. Type of assay: functional. To be noted: variant bovis BCG, 1 h. In outline:
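Cell-based assay. Mid-log phase BCG culture was pre-loaded with DiOC2 before compound exposure. Fluorescence was read as the red-shifted emission at 600 nm, which tracks membrane potential. CCCP served as the positive control, and IC50 was derived.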

`c1ccc(OCCCOc2c(-c3ccccc3)nc3ccccn23)cc1`: the 50% inhibitory concentration (IC50) is above 100 µM.

`O=c1c(NCc2cnccn2)c(-c2ccc(N3CCOCC3)cc2)c1=O` gave an IC50 above 100 µM.

In turn, `Cc1ccc2nc(-c3ccc(F)cc3)c(OCCCNc3ccc(F)c(C)c3)n2c1` showed a concentration for half-maximal inhibition (IC50) above 100 µM.

The molecule `Cc1ccc2nc(-c3ccc(F)cc3)c(OCCCNc3ccc(F)c(C)n3)n2c1` gave an IC50 above 100 µM.

Molecule `Cc1ccc2nc(-c3ccccc3)c(OCCCOc3ccccc3)n2c1` showed a 50% inhibitory concentration (IC50) above 100 µM.

`O=c1c(NCc2ccccn2)c(-c2ccc(N3CCOCC3)cc2)c1=O` showed an IC50 above 100 µM.
